From ChEMBL document CHEMBL4396885, “Thioether-based 2-aminobenzamide derivatives: Novel HDAC inhibitors with potent in vitro and in vivo antitumor activity” (Eur J Med Chem, 2019)

Key:
[1] = system: A549; test: Cell cycle arrest in human A549 cells assessed as accumulation of cells at G2/M phase at 1 uM after 48 hrs by propidium iodide staining-based flow cytometry (reference value: 13.62%); type: functional
[2] = Toxicity against nude Balb/c mouse xenografted with human A549 cells assessed as no change in body weight at 25 mg/kg, ip administered twice per day for 21 days and measured every 3 days during compound dosing; type: organism-based; settings: in vivo
Procedure, shortened: (§1)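 Female BALB/c nude mice, 5–6 weeks, implanted s.c. in right axilla with 3×10⁶ A549 cells; randomized at ~95 mm³ tumor volume, 4 per group. Dosed ip 25 mg/kg twice daily for 21 days; vehicle controls got DMA & 5% Solutol HS-15 (5:95). Tumor size (V=length×width²/2) and body weight measured every 3 days; TGI from volume change relative to control.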

[3] = system: A549; test: Induction of apoptosis in human A549 cells assessed as early apoptotic cells at 1 uM after 48 hrs by Annexin V-FITC/propidium iodide staining based flow cytometry (reference value: 1.19%); type: functional
Procedure, shortened: (§2)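 A549 seeded 4×10⁶ cells/well, dosed after 12 h with compound at various concentrations, harvested after 48 h. Resuspended in annexin-binding buffer, stained with Annexin V-FITC and propidium iodide for 15 min in the dark, analysed by flow cytometry; means of three separate experiments.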

[4] = system: SMMC-7721; test: Antiproliferative activity against human SMMC7721 cells assessed as growth inhibition at 8 uM after 72 hrs by CCK-8 assay relative to control; type: functional; settings: SMMC-7721, 72 h, read-out: GI
[5] = system: A549; test: Induction of apoptosis in human A549 cells assessed as late apoptotic cells at 2 uM after 48 hrs by Annexin V-FITC/propidium iodide staining based flow cytometry (reference value: 0.637%); type: functional; procedure, shortened: as §2
[6] = system: HeLa; test: Antiproliferative activity against human HeLa cells assessed as decrease in cell viability after 72 hrs by CCK-8 assay; type: functional, cell-based
Procedure, shortened: (§3)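 Cells grown to 70–85% confluence (A375, A549, HCT116 in RPMI1640; HeLa, SMMC7721 in DMEM; 10% FBS, 37 °C, 5% CO2), seeded 4000/well, dosed after 12 h across a concentration range, incubated 72 h, then CCK-8 for 1 h; absorbance at 450 nm. IC50 as mean ± SD of three separate experiments.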

[7] = system: HeLa; test: Antiproliferative activity against human HeLa cells assessed as growth inhibition at 2 uM after 72 hrs by CCK-8 assay relative to control; type: functional; settings: read-out: GI
[8] = system: A549; test: Induction of apoptosis in human A549 cells assessed as viable cells at 2 uM after 48 hrs by Annexin V-FITC/propidium iodide staining based flow cytometry (reference value: 98%); type: functional; settings: A549, 48 h, read-out: Activity; procedure, shortened: as §2
[9] = system: A549; test: Induction of apoptosis in human A549 cells assessed as early apoptotic cells at 0.5 uM after 48 hrs by Annexin V-FITC/propidium iodide staining based flow cytometry (reference value: 1.19%); type: functional; procedure, shortened: as §2
[10] = system: A549; test: Antiproliferative activity against human A549 cells assessed as growth inhibition at 8 uM after 72 hrs by CCK-8 assay relative to control; type: functional; settings: A549, 72 h, read-out: GI
[11] = system: A549; test: Induction of apoptosis in human A549 cells assessed as necrotic cells at 0.5 uM after 48 hrs by Annexin V-FITC/propidium iodide staining based flow cytometry (reference value: 0.135%); type: functional; procedure, shortened: as §2
[12] = system: A549; test: Induction of apoptosis in human A549 cells assessed as necrotic cells at 2 uM after 48 hrs by Annexin V-FITC/propidium iodide staining based flow cytometry (reference value: 0.135%); type: functional; procedure, shortened: as §2
[13] = system: A549; test: Cell cycle arrest in human A549 cells assessed as accumulation of cells at G0/G1 phase at 1 uM after 48 hrs by propidium iodide staining-based flow cytometry (reference value: 73.35%); type: functional
[14] = system: A-375; test: Antiproliferative activity against human A375 cells assessed as decrease in cell viability after 72 hrs by CCK-8 assay; type: functional, cell-based; settings: A-375, 72 h; procedure, shortened: as §3
[15] = system: A-375; test: Antiproliferative activity against human A375 cells assessed as growth inhibition at 2 uM after 72 hrs by CCK-8 assay relative to control; type: functional; settings: A-375, 72 h, read-out: GI
[16] = system: HCT-116; test: Antiproliferative activity against human HCT116 cells assessed as growth inhibition at 8 uM after 72 hrs by CCK-8 assay relative to control; type: functional; settings: HCT-116, 72 h, read-out: GI
[17] = system: A549; test: Cell cycle arrest in human A549 cells assessed as accumulation of cells at S phase at 1 uM after 48 hrs by propidium iodide staining-based flow cytometry (reference value: 12.83%); type: functional
[18] = system: A549; test: Cell cycle arrest in human A549 cells assessed as accumulation of cells at G2/M phase at 2 uM after 48 hrs by propidium iodide staining-based flow cytometry (reference value: 13.62%); type: functional
[19] = system: A549; test: Induction of apoptosis in human A549 cells assessed as early apoptotic cells at 2 uM after 48 hrs by Annexin V-FITC/propidium iodide staining based flow cytometry (reference value: 1.19%); type: functional; procedure, shortened: as §2
[20] = system: A-375; test: Antiproliferative activity against human A375 cells assessed as growth inhibition at 8 uM after 72 hrs by CCK-8 assay relative to control; type: functional; settings: A-375, 72 h, read-out: GI
[21] = system: A549; test: Cell cycle arrest in human A549 cells assessed as accumulation of cells at G2/M phase at 0.5 uM after 48 hrs by propidium iodide staining-based flow cytometry (reference value: 13.62%); type: functional
[22] = system: A549; test: Induction of apoptosis in human A549 cells assessed as necrotic cells at 1 uM after 48 hrs by Annexin V-FITC/propidium iodide staining based flow cytometry (reference value: 0.135%); type: functional; procedure, shortened: as §2
[23] = system: A549; test: Antiproliferative activity against human A549 cells assessed as decrease in cell viability after 72 hrs by CCK-8 assay; type: functional, cell-based; settings: A549, 72 h; procedure, shortened: as §3
[24] = system: SMMC-7721; test: Antiproliferative activity against human SMMC7721 cells assessed as decrease in cell viability after 72 hrs by CCK-8 assay; type: functional, cell-based; settings: SMMC-7721, 72 h; procedure, shortened: as §3
[25] = system: A549; test: Cell cycle arrest in human A549 cells assessed as accumulation of cells at S phase at 0.5 uM after 48 hrs by propidium iodide staining-based flow cytometry (reference value: 12.83%); type: functional
[26] = system: HCT-116; test: Antiproliferative activity against human HCT116 cells assessed as decrease in cell viability after 72 hrs by CCK-8 assay; type: functional, cell-based; settings: HCT-116, 72 h; procedure, shortened: as §3
[27] = system: A549; test: Induction of apoptosis in human A549 cells assessed as late apoptotic cells at 1 uM after 48 hrs by Annexin V-FITC/propidium iodide staining based flow cytometry (reference value: 0.637%); type: functional; procedure, shortened: as §2
[28] = system: A549; test: Antitumor activity against human A549 cells xenografted in Balb/c nude mouse assessed as tumor growth inhibition at 25 mg/kg, ip administered twice per day for 21 days relative to control; type: functional; settings: 504 h, read-out: TGI; procedure, shortened: as §1
[29] = system: A549; test: Cell cycle arrest in human A549 cells assessed as accumulation of cells at G0/G1 phase at 0.5 uM after 48 hrs by propidium iodide staining-based flow cytometry (reference value: 73.35%); type: functional
[30] = system: A549; test: Induction of apoptosis in human A549 cells assessed as late apoptotic cells at 0.5 uM after 48 hrs by Annexin V-FITC/propidium iodide staining based flow cytometry (reference value: 0.637%); type: functional; procedure, shortened: as §2
[31] = system: HCT-116; test: Antiproliferative activity against human HCT116 cells assessed as growth inhibition at 2 uM after 72 hrs by CCK-8 assay relative to control; type: functional; settings: HCT-116, 72 h, read-out: GI
[32] = system: A549; test: Cell cycle arrest in human A549 cells assessed as accumulation of cells at G0/G1 phase at 2 uM after 48 hrs by propidium iodide staining-based flow cytometry (reference value: 73.35%); type: functional
[33] = system: A549; test: Induction of apoptosis in human A549 cells assessed as viable cells at 1 uM after 48 hrs by Annexin V-FITC/propidium iodide staining based flow cytometry (reference value: 98%); type: functional; settings: A549, 48 h, read-out: Activity; procedure, shortened: as §2
[34] = system: A549; test: Induction of apoptosis in human A549 cells assessed as viable cells at 0.5 uM after 48 hrs by Annexin V-FITC/propidium iodide staining based flow cytometry (reference value: 98%); type: functional; settings: A549, 48 h, read-out: Activity; procedure, shortened: as §2
[35] = system: A549; test: Cell cycle arrest in human A549 cells assessed as accumulation of cells at S phase at 2 uM after 48 hrs by propidium iodide staining-based flow cytometry (reference value: 12.83%); type: functional
[36] = system: HeLa; test: Antiproliferative activity against human HeLa cells assessed as growth inhibition at 8 uM after 72 hrs by CCK-8 assay relative to control; type: functional; settings: read-out: GI
[37] = system: A549; test: Antiproliferative activity against human A549 cells assessed as growth inhibition at 2 uM after 72 hrs by CCK-8 assay relative to control; type: functional; settings: A549, 72 h, read-out: GI
[38] = system: SMMC-7721; test: Antiproliferative activity against human SMMC7721 cells assessed as growth inhibition at 2 uM after 72 hrs by CCK-8 assay relative to control; type: functional; settings: SMMC-7721, 72 h, read-out: GI
[39] = Volume of distribution at steady state n ICR mouse at 4 mg/kg, iv after 0.08 to 24 hrs by LC-MS/MS analysis; type: ADME, organism-based; settings: in vivo, read-out: Vdss
Procedure, shortened: (§4)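 Male ICR mice (29.7~37.4 g), single iv dose 4 mg/kg in DMSO:40% SBE-β-CD 20:80 (v/v). Retro-orbital blood at 0.08–24 h into EDTA-K2 tubes; plasma protein-precipitated with acetonitrile containing internal standards, analysed by LC-MS/MS; n=3 per time point; noncompartmental analysis.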

[40] = Half life in ICR mouse at 4 mg/kg, iv after 0.08 to 24 hrs by LC-MS/MS analysis; type: ADME, organism-based; settings: in vivo; procedure, shortened: as §4
[41] = Clearance in ICR mouse at 4 mg/kg, iv after 0.08 to 24 hrs by LC-MS/MS analysis; type: ADME, organism-based; settings: in vivo; procedure, shortened: as §4

IC50 [6] | IC50 [14] | SMILES | Activity [1] | Activity [3] | inhibition of growth at 8 µM [4] | Activity [5] | inhibition of growth at 2 µM [7] | viability at 2 µM [8] | Activity [9] | inhibition of growth at 8 µM [10] | Activity [11] | Activity [12] | Activity [13] | inhibition of growth at 2 µM [15] | inhibition of growth at 8 µM [16] | Activity [17] | Activity [18] | Activity [19] | inhibition of growth at 8 µM [20] | Activity [21] | also measured
13.4 µM | 9.64 µM | CC(=O)Nc1ccc(C(=O)Nc2ccccc2N)cc1 [TACEDINALINE] | 17.41% | 3.92% | 29.1% | 9.92% | 23.5% | 83.3% | 1.17% | 29.1% | 4.6% | 3.15% | 75.86% | 12.8% | 44% | 6.73% | 15.25% | 3.68% | 46.4% | 15.37% | Activity [2]: Non-Toxic; Activity [22]: 0.521%; IC50 [23]: 16.4 µM; IC50 [24]: 14.1 µM; Activity [25]: 7.64%; IC50 [26]: 6.39 µM; Activity [27]: 5.87%; inhibition in vivo at 25 mg/kg [28]: 46.8%; Activity [29]: 76.99%; Activity [30]: 1.86%; inhibition of growth at 2 µM [31]: 13%; Activity [32]: 77.38%; viability at 1 µM [33]: 89.7%; viability at 0.5 µM [34]: 92.4%; Activity [35]: 7.37%; inhibition of growth at 8 µM [36]: 29.1%; inhibition of growth at 2 µM [37]: 23.5%; inhibition of growth at 2 µM [38]: 23.5%
3.42 µM | 4.77 µM | Nc1ccc(F)cc1NC(=O)c1ccc(CNC(=O)/C=C/c2cccnc2)cc1 | 18.67% | 1.01% | 71.7% | 4.14% | 20.6% | 91% | 2.17% | 85.6% | 0.455% | 0.881% | 74.07% | 56.5% | 87.4% | 7.26% | 15.04% | 3.97% | 71.7% | 17.79% | Activity [22]: 4.71%; IC50 [23]: 6.81 µM; IC50 [24]: 8.63 µM; Activity [25]: 6.97%; IC50 [26]: 1.57 µM; Activity [27]: 5.25%; Activity [29]: 75.24%; Activity [30]: 0.898%; inhibition of growth at 2 µM [31]: 61.1%; Activity [32]: 75.53%; viability at 1 µM [33]: 89%; viability at 0.5 µM [34]: 96.5%; Activity [35]: 9.43%; inhibition of growth at 8 µM [36]: 34.2%; inhibition of growth at 2 µM [37]: 21.9%; inhibition of growth at 2 µM [38]: 56.5%
– | – | Nc1ccccc1NC(=O)c1ccc(COc2ccc(F)cc2)cc1 | – | – | – | – | – | – | – | – | – | – | – | – | – | – | – | – | – | – | Vd [39]: 2.33 L/kg; half-life [40]: 33.6 min; clearance [41]: 118 mL/min/kg
